Measured values taken from ChEMBL document CHEMBL4330154, “Di- and heptavalent nicotinic analogues to interfere with α7 nicotinic acetylcholine receptors” (Bioorg Med Chem, 2019).

Experiments:
Assay type in all cases: cell-based
[1] = molecular target: T1, Neuronal acetylcholine receptor subunit alpha-7 (Homo sapiens, UniProt P36544); assay: Antagonist activity at human alpha7 nAChR expressed in Xenopus laevis oocytes assessed as inhibition of ACh-induced inward current at -60 mV holding potential preincubated for 1 min followed by ACh addition by two-microelectrode voltage clamp assay relative to 2-(2-(2-(2-(4-(5-(1-methylpyrrolidin-2-yl)pyridin-3-yl)-1H-1,2,3-triazol-1-yl)ethoxy)ethoxy)ethoxy)ethanol
T1 sequence (P36544 whole entry): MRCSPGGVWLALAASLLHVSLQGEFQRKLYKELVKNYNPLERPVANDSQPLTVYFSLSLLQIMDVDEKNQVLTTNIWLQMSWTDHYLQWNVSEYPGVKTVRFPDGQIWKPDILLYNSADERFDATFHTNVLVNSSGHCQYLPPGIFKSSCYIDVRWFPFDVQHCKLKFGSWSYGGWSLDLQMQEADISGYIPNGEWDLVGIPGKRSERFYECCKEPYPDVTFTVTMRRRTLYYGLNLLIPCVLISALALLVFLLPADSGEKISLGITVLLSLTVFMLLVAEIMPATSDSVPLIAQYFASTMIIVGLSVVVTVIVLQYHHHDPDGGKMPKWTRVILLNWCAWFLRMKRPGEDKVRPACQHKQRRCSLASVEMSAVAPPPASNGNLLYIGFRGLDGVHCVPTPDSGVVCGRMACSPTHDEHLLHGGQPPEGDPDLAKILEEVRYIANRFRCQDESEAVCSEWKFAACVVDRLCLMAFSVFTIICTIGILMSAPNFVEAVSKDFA

[2] = molecular target: T1, Neuronal acetylcholine receptor subunit alpha-7; assay: Antagonist activity at human alpha7 nAChR expressed in Xenopus laevis oocytes assessed as inhibition of ACh-induced inward current at -60 mV holding potential preincubated for 1 min followed by ACh addition by two-microelectrode voltage clamp assay
Method in brief: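 Oocytes expressing human α7 mRNA were clamped at −60 mV on an automated TEVC rig, using electrodes of 50–60 MΩ filled with 1 M KCl/1 M ammonium acetate. The bath was OR2 (88 mM NaCl, 1 mM MgCl₂, 5 mM Hepes, pH 7.6). ACh 100 μM was applied three times with 4 min washes between. Each oocyte then got a 1 min compound preincubation followed by 100 μM ACh plus the same compound concentration. IC50 came from a Hill fit of the fractional current.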

[3] = molecular target: T1, Neuronal acetylcholine receptor subunit alpha-7; assay: Antagonist activity at human alpha7 nAChR expressed in Xenopus laevis oocytes assessed as inhibition of ACh-induced inward current at -60 mV holding potential preincubated for 1 min followed by ACh addition by two-microelectrode voltage clamp assay relative to cyclodextrin reference compound
Method in brief: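 Human α7 mRNA expressed in Xenopus oocytes; automated two-electrode voltage clamp at -60 mV holding, electrodes filled with 1 M KCl/1 M ammonium acetate; OR2 buffer (88 mM NaCl, 1 mM MgCl2, 5 mM Hepes, pH 7.6). Three 100 μM ACh applications spaced by 4 min washes; 1 min compound preincubation, then 100 μM ACh plus compound. IC50 from fit F = 1/[1+([X]/IC50)^nH].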

SMILES | fold change (FC) [1] | IC50 [2] | inhibition [2] | fold change (FC) [3]
CN1CCCC1c1cncc(-c2cn(CCOCCOCCOCCn3cc(-c4cncc(C5CCCN5C)c4)nn3)nn2)c1 (configuration not stated) | 8.1 | 12 µM | Dose-dependent effect | –
CN1CCCC1c1cncc(-c2cn(CCOCCOCCOCCOCCOCCOCCOCCOCCOCCOCCOCCOCCOCCOCCOCCOCCOCCOCCOCCn3cc(-c4cncc(C5CCCN5C)c4)nn3)nn2)c1 (configuration not stated) | 0.61 | 160 µM | Dose-dependent effect | –
CN1CCCC1c1cncc(-c2cn(C[C@H]3O[C@@H]4O[C@H]5[C@H](O)[C@@H](O)[C@@H](O[C@H]6[C@H](O)[C@@H](O)[C@@H](O[C@H]7[C@H](O)[C@@H](O)[C@@H](O[C@H]8[C@H](O)[C@@H](O)[C@@H](O[C@H]9[C@H](O)[C@@H](O)[C@@H](O[C@H]%10[C@H](O)[C@@H](O)[C@@H](O[C@H]3[C@H](O)[C@H]4O)O[C@@H]%10CO)O[C@@H]9CO)O[C@@H]8CO)O[C@@H]7CO)O[C@@H]6CO)O[C@@H]5CO)nn2)c1 (some centres not stated) | – | 56 µM | Dose-dependent effect | –
CN1CCCC1c1cncc(-c2cn(CCOCCOCCOCCOCCOCCOCCOCCOCCOCCOCCOCCn3cc(-c4cncc(C5CCCN5C)c4)nn3)nn2)c1 (configuration not stated) | 0.32 | 300 µM | Dose-dependent effect | –
CN1CCCC1c1cncc(-c2cn(CCOCCOCCOCCOCCOCCOCCOCCOCCOCCOCCOCCOCCOCCOCCOCCOCCOCCOCCOCCOCCOCCOCCOCCOCCOCCOCCOCCn3cc(-c4cncc(C5CCCN5C)c4)nn3)nn2)c1 (configuration not stated) | 4.6 | 21 µM | Dose-dependent effect | –
CN1CCCC1c1cncc(-c2cn(CCOCCOCCOCCOCCOCCOCCOCCn3cc(-c4cncc(C5CCCN5C)c4)nn3)nn2)c1 (configuration not stated) | 0.16 | 611 µM | Dose-dependent effect | –
CN1CCCC1c1cncc(-c2cn(CCOCCOCCOCCO)nn2)c1 (configuration not stated) | – | 195 µM | Dose-dependent effect | –
CN1CCCC1c1cncc(-c2cn(C[C@H]3O[C@@H]4O[C@H]5[C@H](O)[C@@H](O)[C@@H](O[C@H]6[C@H](O)[C@@H](O)[C@@H](O[C@H]7[C@H](O)[C@@H](O)[C@@H](O[C@H]8[C@H](O)[C@@H](O)[C@@H](O[C@H]9[C@H](O)[C@@H](O)[C@@H](O[C@H]%10[C@H](O)[C@@H](O)[C@@H](O[C@H]3[C@H](O)[C@H]4O)O[C@@H]%10Cn3cc(-c4cncc(C%10CCCN%10C)c4)nn3)O[C@@H]9Cn3cc(-c4cncc(C9CCCN9C)c4)nn3)O[C@@H]8Cn3cc(-c4cncc(C8CCCN8C)c4)nn3)O[C@@H]7Cn3cc(-c4cncc(C7CCCN7C)c4)nn3)O[C@@H]6Cn3cc(-c4cncc(C6CCCN6C)c4)nn3)O[C@@H]5Cn3cc(-c4cncc(C5CCCN5C)c4)nn3)nn2)c1 (some centres not stated) | – | 196 µM | Dose-dependent effect | 0.14
